The text below walks through data of ChEMBL document CHEMBL3997810, “A Novel Potent Anticancer Compound Optimized from a Natural Oridonin Scaffold Induces Apoptosis and Cell Cycle Arrest through the Mitochondrial Pathway” (J Med Chem, 2017).

Calls of active or inactive are those of the source. The calls are words filed in the database; no cut-off is given here.

One data set concerns Mus musculus. The data set can be described thus: Toxicity in Balb/c nude mouse xenografted with human MCF7 cells assessed as morphological changes in lungs at 20 mg/kg/day, iv for 4 weeks by hematoxylin and eosin staining based microscopic method. In kind it is organism-based. The conditions noted are these: in vivo, 672 h. The gist of the method: (§1)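 Male BALB/c nude mice aged six weeks received 1 × 10^6 MCF-7 cells subcutaneously in the right flank. After 7 d they were randomized and dosed 20 mg/kg iv once daily in 10% DMF/2% poloxamer/88% saline; saline control. Heart, liver, spleen, lung and kidney were fixed in 4% paraformaldehyde, paraffin-embedded, sectioned at 5 μm, H&E stained and examined microscopically.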
A general note: A xenograft is tissue or cells of one species grown in another, often human tumour cells in immunodeficient mice.
For the compound `C=C1C(=O)[C@]23[C@H](O)[C@H]1CC[C@H]2[C@@]12CO[C@]3(O)[C@@H](O)[C@@H]1C(C)(C)CC[C@@H]2O` [ORIDONIN], the Activity entry is on record as “Non-Toxic”.

Another data set deals with MCF7. Kind of data set: Cytotoxicity against human MCF7 cells at 10 to 50 uM after 24 hrs by LDH assay. Format: functional, cell-based.
Details: not given
The essentials:
(§2)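 Membrane integrity assay on MCF-7 and Bel-7402 cells seeded at ~5 × 10^3 per well for 24 h, then given compounds at 10, 20 or 50 μM. Culture medium collected and assayed with CytoTox-ONE LDH reagent for 10 min, followed by stop solution. Fluorescence read at Ex 560/Em 590 nm. Expressed as percentage of unstimulated cells.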
Consider `C=C1C(=O)[C@]23[C@H](O)[C@H]1CC[C@H]2[C@@]12CO[C@]3(O)[C@@H](O)[C@@H]1C(C)(C)CC[C@@H]2O` [ORIDONIN], for which the result was inactive.

For the next data set, the system named is Bel-7402. The data set can be described thus: Cytotoxicity against human Bel7402 cells at 10 to 50 uM after 24 hrs by LDH assay. In kind it is functional, cell-based.
Details: not given
The gist of the method: as §2
Turning to `C=C1C(=O)[C@]23[C@H](O)[C@H]1CC[C@H]2[C@@]12CO[C@]3(O)[C@@H](O)[C@@H]1C(C)(C)CC[C@@H]2O` [ORIDONIN], the result was inactive.

For the next data set, the system named is Mus musculus. Kind of data set: Toxicity in Balb/c nude mouse xenografted with human MCF7 cells assessed as morphological changes in spleen at 20 mg/kg/day, iv for 4 weeks by hematoxylin and eosin staining based microscopic method. Format: organism-based. The conditions noted are these: in vivo, 672 h. The gist of the method:
as §1
Consider `C=C1C(=O)[C@]23[C@H](O)[C@H]1CC[C@H]2[C@@]12CO[C@]3(O)[C@@H](O)[C@@H]1C(C)(C)CC[C@@H]2O` [ORIDONIN], for which the Activity entry is “Non-Toxic”.

System in the next data set: not listed separately
The data set can be described thus: Selectivity ratio of IC50 for human L02 cells to IC50 for human Bel7402 cells.
Details: not given
In the case of `C=C1C(=O)[C@]23[C@H](O)[C@H]1CC[C@H]2[C@@]12CO[C@]3(O)[C@@H](O)[C@@H]1C(C)(C)CC[C@@H]2O` [ORIDONIN], the “Ratio IC50” value is 6.

A further data set has as its system Bel-7402. Kind of data set: Antiproliferative activity against human Bel7402 cells after 72 hrs by MTT assay. The conditions noted are these: Bel-7402, 72 h. Format: functional, cell-based. The gist of the method:
(§3)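 MGC-803 and MCF-7 cells grown in DMEM (MCF-7 with 1× NEAA); Bel-7402 and K562 grown in RPMI 1640; all media with 10% FBS. Cells seeded at 3500/well, pre-incubated 24 h, then exposed to compounds in fresh medium (DMSO ≤0.25%) for 72 h at 37 °C. MTT read-out at 570 nm. Quadruplicate wells, repeated three times; means ± SD (n = 3).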
In the case of `C=C1C(=O)[C@]23[C@H](O)[C@H]1CC[C@H]2[C@@]12CO[C@]3(O)[C@@H](O)[C@@H]1C(C)(C)CC[C@@H]2O` [ORIDONIN], half-maximal inhibition (IC50) was put at 5.41 µM.

In a further data set the test system is MCF7. Kind of data set: Antiproliferative activity against human MCF7 cells after 72 hrs by MTT assay. In kind it is functional, cell-based. The conditions noted are these: MCF7, 72 h. The essentials:
as §3
(In general: Tetrazolium assays rely on reduction of a dye to a coloured formazan, in cell work by metabolically active cells.)
With `C=C1C(=O)[C@]23[C@H](O)[C@H]1CC[C@H]2[C@@]12CO[C@]3(O)[C@@H](O)[C@@H]1C(C)(C)CC[C@@H]2O` [ORIDONIN], the IC50 came to 17.9 µM.

The test system of another data set is BEL-7404 tumor cell line. Kind of data set: Antiproliferative activity against human Bel7404 cells after 48 hrs by MTT assay. In kind it is functional, cell-based. As to conditions: BEL-7404, 48 h. The essentials: (§4)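 Colorimetric MTT assay. KB-3-1, NCI-H460 and Bel-7404 cells were seeded at 4000 cells/well; resistant KB/CP4, NCI-H460/MX20 and Bel-7404/CP20 were seeded at 7000 cells/well. Cells were pre-incubated 24 h at 37 °C, 5% CO2, then exposed to a compound concentration series for 48 h with DMSO ≤0.25%. Absorbance read at 570 nm. Quadruplicate wells, three repeats; means ± SD.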
Compound `C=C1C(=O)[C@]23[C@H](O)[C@H]1CC[C@H]2[C@@]12CO[C@]3(O)[C@@H](O)[C@@H]1C(C)(C)CC[C@@H]2O` [ORIDONIN] returned an IC50 of 17.9 µM.

In a further data set the test system is Mus musculus. The data set can be described thus: Hepatotoxicity in Balb/c nude mouse xenografted with human MCF7 cells assessed as morphological changes in liver at 20 mg/kg/day, iv for 4 weeks by hematoxylin and eosin staining based microscopic method. Format: toxicity, organism-based. As to conditions: in vivo, 672 h. The gist of the method:
(§5)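 Male BALB/c nude mice (6 weeks old) carrying subcutaneous MCF-7 xenografts (1 × 10^6 cells). Dosed iv 20 mg/kg daily for 28 days in 10% DMF/2% poloxamer/88% saline; six mice per group. Organs then fixed in 4% paraformaldehyde, paraffin-embedded, cut at 5 μm, stained with Harris hematoxylin and eosin-phloxine, and examined by light microscopy.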
Turning to `C=C1C(=O)[C@]23[C@H](O)[C@H]1CC[C@H]2[C@@]12CO[C@]3(O)[C@@H](O)[C@@H]1C(C)(C)CC[C@@H]2O` [ORIDONIN], the Activity result is on record as “Non-Toxic”.

A further data set relates to K562. The data set can be described thus: Antiproliferative activity against human K562 cells after 72 hrs by MTT assay. Format: functional, cell-based. As to conditions: K562, 72 h. The essentials: as §3
Regarding `C=C1C(=O)[C@]23[C@H](O)[C@H]1CC[C@H]2[C@@]12CO[C@]3(O)[C@@H](O)[C@@H]1C(C)(C)CC[C@@H]2O` [ORIDONIN], the IC50 was 4.33 µM.

A further data set deals with Mus musculus. Kind of data set: Cardiotoxicity in Balb/c nude mouse xenografted with human MCF7 cells assessed as morphological changes in heart at 20 mg/kg/day, iv for 4 weeks by hematoxylin and eosin staining based microscopic method. Format: toxicity, organism-based. The conditions noted are these: in vivo, 672 h. The essentials: as §5
As to `C=C1C(=O)[C@]23[C@H](O)[C@H]1CC[C@H]2[C@@]12CO[C@]3(O)[C@@H](O)[C@@H]1C(C)(C)CC[C@@H]2O` [ORIDONIN], the Activity entry is listed as “Non-Toxic”.

The subject of the next data set is Mus musculus. Kind of data set: Nephrotoxicity in Balb/c nude mouse xenografted with human MCF7 cells assessed as morphological changes in kidney at 20 mg/kg/day, iv for 4 weeks by hematoxylin and eosin staining based microscopic method. In kind it is toxicity, organism-based. As to conditions: in vivo, 672 h. The essentials:
as §1
As to `C=C1C(=O)[C@]23[C@H](O)[C@H]1CC[C@H]2[C@@]12CO[C@]3(O)[C@@H](O)[C@@H]1C(C)(C)CC[C@@H]2O` [ORIDONIN], the Activity entry is on record as “Non-Toxic”.

System in the next data set: not listed separately
The data set can be described thus: Antiproliferative activity against human NCI-H460/MX20 cells after 48 hrs by MTT assay. In kind it is functional, cell-based. The conditions noted are these: NCI-H460/MX20, 48 h. The essentials:
as §4
In turn, `C=C1C(=O)[C@]23[C@H](O)[C@H]1CC[C@H]2[C@@]12CO[C@]3(O)[C@@H](O)[C@@H]1C(C)(C)CC[C@@H]2O` [ORIDONIN] gave a half-maximal inhibitory concentration (IC50) of 25.9 µM.

The subject of the next data set is MGC-803. The data set can be described thus: Antiproliferative activity against human MGC803 cells after 72 hrs by MTT assay. In kind it is functional, cell-based. As to conditions: MGC-803, 72 h. The gist of the method:
as §3
Take `C=C1C(=O)[C@]23[C@H](O)[C@H]1CC[C@H]2[C@@]12CO[C@]3(O)[C@@H](O)[C@@H]1C(C)(C)CC[C@@H]2O` [ORIDONIN]: the IC50 was found to be 9.06 µM.

System in the next data set: not listed separately
Kind of data set: Antiproliferative activity against human KB/CP4 cells after 48 hrs by MTT assay. In kind it is functional, cell-based. As to conditions: KB/CP4, 48 h. The essentials: as §4
For the compound `C=C1C(=O)[C@]23[C@H](O)[C@H]1CC[C@H]2[C@@]12CO[C@]3(O)[C@@H](O)[C@@H]1C(C)(C)CC[C@@H]2O` [ORIDONIN], the IC50 worked out at 10.8 µM.

System in a further data set: not listed separately
Kind of data set: Antiproliferative activity against human BEL7404/CP20 cells after 48 hrs by MTT assay. As to conditions: BEL7404/CP20, 48 h. In kind it is functional, cell-based. The gist of the method:
as §4
In turn, `C=C1C(=O)[C@]23[C@H](O)[C@H]1CC[C@H]2[C@@]12CO[C@]3(O)[C@@H](O)[C@@H]1C(C)(C)CC[C@@H]2O` [ORIDONIN] returned an IC50 of 17.2 µM.

Another data set has as its system KB 3-1. Kind of data set: Antiproliferative activity against human KB-3-1 cells after 48 hrs by MTT assay. In kind it is functional, cell-based. The conditions noted are these: KB 3-1, 48 h. The essentials: as §4
As to `C=C1C(=O)[C@]23[C@H](O)[C@H]1CC[C@H]2[C@@]12CO[C@]3(O)[C@@H](O)[C@@H]1C(C)(C)CC[C@@H]2O` [ORIDONIN], the midpoint of inhibition, the IC50, lay at 13.2 µM.

The next data set relates to NCI-H460. Kind of data set: Antiproliferative activity against human NCI-H460 cells after 48 hrs by MTT assay. Format: functional, cell-based. As to conditions: NCI-H460, 48 h. The essentials: as §4
`C=C1C(=O)[C@]23[C@H](O)[C@H]1CC[C@H]2[C@@]12CO[C@]3(O)[C@@H](O)[C@@H]1C(C)(C)CC[C@@H]2O` [ORIDONIN]: the concentration for half-maximal inhibition (IC50) is 20.5 µM.

For the next data set, the system named is MCF7. The data set can be described thus: Antitumor activity against human MCF7 cells xenografted in Balb/c nude mouse assessed as tumor growth inhibition at 20 mg/kg/day, iv for 4 weeks relative to control. Format: functional. As to conditions: 672 h, read-out: TGI. The essentials: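 Six-week-old male BALB/c nude mice received 1 × 10^6 MCF-7 cells subcutaneously in the right flank. After 7 d of tumor growth, mice were randomized into groups of six. Dosing was 20 mg/kg iv once daily for 28 days in 10% DMF/2% poloxamer/88% saline. Tumor volume (L × W²/2) and body weight were recorded every 2 days. Inhibition = (1 − mean treated/control tumor weight) × 100%.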
Consider `C=C1C(=O)[C@]23[C@H](O)[C@H]1CC[C@H]2[C@@]12CO[C@]3(O)[C@@H](O)[C@@H]1C(C)(C)CC[C@@H]2O` [ORIDONIN], for which the inhibition in vivo at 20 mg/kg/day turned out to be 58.9%.

The test system of the next data set is Mus musculus. The data set can be described thus: Toxicity in Balb/c nude mouse xenografted with human MCF7 cells assessed as changes in body weight at 20 mg/kg/day, iv for 4 weeks measured once in 2 days during compound dosing. Format: organism-based. The conditions noted are these: in vivo. The gist of the method: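 Mice received 1 × 10^6 tumor cells subcutaneously in the right flank: MCF-7 in male BALB/c nude mice aged six weeks, H22 in male ICR mice aged five weeks. After 7 d they were randomized (six or eight per group). Dosing was 20 mg/kg iv daily in 10% DMF/2% poloxamer/88% saline for 21 or 28 days; saline control. Body weight was recorded every 2 days.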
For the compound `C=C1C(=O)[C@]23[C@H](O)[C@H]1CC[C@H]2[C@@]12CO[C@]3(O)[C@@H](O)[C@@H]1C(C)(C)CC[C@@H]2O` [ORIDONIN], the Activity entry is reported as “Non-Toxic”.

For orientation: IC50 means the concentration that gives 50% inhibition. Higher therefore signals lower potency.
